Experimental findings from ChEMBL document CHEMBL1159324, “Bioactive isomalabaricane triterpenes from the marine sponge Rhabdastrella globostellata” (J Nat Prod, 2002) are described below.

pIC50: −log10 of the molar value.

Format in all cases: functional, cell-based
Settings in all cases: HCT-116, 48 h

For experiment [1], the system named is HCT-116. The experiment is described as follows: Cytotoxicity against P21 deficient human HCT116 cells after 48 hrs by MTS assay. In a few lines: (§1)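 HCT116 colon tumour lines (wild type and isogenic p53- or p21-deficient, p21 disrupted by homologous recombination) grown in McCoy's 5A with 10% FBS, penicillin/streptomycin, L-glutamine and sodium pyruvate at 37 °C, 5% CO2. Seeded per well at 3000 (p53+, p53-), 4000 (p21+) or 6000 (p21-) cells. After 24 h, medium was replaced. Cells were exposed to varying concentrations for 48 h, and MTS bioreduction was read at 490 nm.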
On the technique in general: Tetrazolium dyes change colour on reduction, which living cells bring about.

The subject of experiment [2] is HCT-116. The experiment is described as follows: Cytotoxicity against P21+ wild type human HCT116 cells after 48 hrs by MTS assay. The procedure, abridged:
as §1

The subject of experiment [3] is HCT-116. The experiment is described as follows: Cytotoxicity against P53 deficient human HCT116 cells after 48 hrs by MTS assay. In a few lines: as §1
The test system of experiment [4] is HCT-116. The experiment is described as follows: Cytotoxicity against P53+ wild type human HCT116 cells after 48 hrs by MTS assay. In a few lines:
as §1

Consider `CC(=O)O[C@H]1CC[C@@]2(C)[C@@H](CC[C@]3(C)/C(=C(C)/C=C/C=C(C)/C=C/C=C(\C)C(=O)O)C(=O)C[C@@H]23)C1(C)C`, for which the pIC50 is 5.41 with HCT-116 [1] and under 5.31 in the experiment on HCT-116 [2].
Taken in the same sequence, the figures for `CC(=O)O[C@H]1CC[C@@]2(C)[C@@H](CC[C@]3(C)\C(=C(C)/C=C/C=C(C)/C=C/C=C(\C)C(=O)O)C(=O)C[C@@H]23)C1(C)C` were 5.40 and under 5.31.
As for `CC(/C=C/C=C(\C)C(=O)O)=C\C=C\C(C)=C1\C(=O)C[C@H]2[C@@]3(C)CCC(=O)C(C)(C)[C@@H]3CC[C@]12C` [RHABDASTRELLIC ACID A], the pIC50 in the experiment with HCT-116 [1] is 5.46; in the experiment with HCT-116 [2], under 5.27.
In the same order, the values of `C\C(=C/C=C/C(C)=C1/C(=O)C[C@H]2[C@@]3(C)CCC(=O)C(C)(C)[C@@H]3CC[C@]12C)c1ccc(C)c(=O)o1` [STELLETIN A] are 6.59 and 5.35.
Consider `CC(/C=C/C=C(C)/C=C/C=C(\C)C(=O)O)=C1/C(=O)C[C@H]2[C@@]3(C)CCC(=O)C(C)(C)[C@@H]3CC[C@]12C` [STELLETIN E], for which the pIC50 with HCT-116 [3] was under 5.27; with HCT-116 [4], under 5.27; in the experiment with HCT-116 [1], 7.41; in the experiment with HCT-116 [2] it was 5.34.
Consider `CC(/C=C/C=C(\C)c1ccc(C)c(=O)o1)=C1/C(=O)C[C@H]2[C@@]3(C)CCC(=O)C(C)(C)[C@@H]3CC[C@]12C` [STELLETTIN B], for which the pIC50 in the experiment on HCT-116 [3] is 5.08; in the experiment on HCT-116 [4], 5.14; in the experiment on HCT-116 [1], 7.37; in the experiment on HCT-116 [2], 6.19.
On to `CC(=O)O[C@H]1CC[C@@]2(C)[C@@H](CC[C@]3(C)\C(=C(C)/C=C/C=C(\C)c4ccc(C)c(=O)o4)C(=O)C[C@@H]23)C1(C)C` [STELLETTIN C], for which the figures for the pIC50 with HCT-116 [1] and in the experiment with HCT-116 [2] were 6.52 and 5.61, respectively.
Regarding `CC(=O)O[C@H]1CC[C@@]2(C)[C@@H](CC[C@]3(C)/C(=C(C)/C=C/C=C(\C)c4ccc(C)c(=O)o4)C(=O)C[C@@H]23)C1(C)C` [STELLETTIN D], the negative logarithm of the IC50 (pIC50) with HCT-116 [1] was 6.51; with HCT-116 [2] it was 6.37.

The term pIC50 denotes the IC50 on a negative log10 scale, so that one unit is a factor of ten. A low value points to a large IC50.
